pIC50: −log10 of the molar value.
How the values were obtained:
[1] = tested on: Rattus norvegicus; assay: Toxicity in Crl:CD(SD) rat assessed as decrease in monocytes at 50 mg/kg/day, po daily via gavage for 14 days measured on day 15 post last dose relative to control; format: organism-based; parameters: scale not given: the % may be the effect or the level left; details: in vivo, 336 h
[2] = tested on: Rattus norvegicus; assay: Toxicity in Crl:CD(SD) rat assessed as decrease in lymphocytes at 50 mg/kg/day, po daily via gavage for 14 days measured on day 15 post last dose relative to control; format: organism-based; parameters: scale not given: the % may be the effect or the level left; details: in vivo, 336 h
[3] = tested on: Rattus norvegicus; assay: Toxicity in Crl:CD(SD) rat assessed as discolored/mottled liver at 50 mg/kg/day, po daily via gavage for 14 days measured on day 15 post last dose; format: organism-based; details: in vivo, 336 h
Summary of the method: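 Male rats, 5 per group, given vehicle or compound at 50 mg/kg/day by oral gavage for 14 days. Mortality, clinical signs and hematology monitored throughout. Necropsy on day 15 with microscopy of bone marrow, ileum, duodenum, jejunum and liver. Toxicokinetics at 1, 3, 6 and 24 h post-dose on day 14.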

[4] = target: T1, Cytochrome P450 1A2 (Homo sapiens, UniProt P05177); assay: Inhibition of CYP1A2 (unknown origin); format: ADME
T1 sequence (P05177 whole entry): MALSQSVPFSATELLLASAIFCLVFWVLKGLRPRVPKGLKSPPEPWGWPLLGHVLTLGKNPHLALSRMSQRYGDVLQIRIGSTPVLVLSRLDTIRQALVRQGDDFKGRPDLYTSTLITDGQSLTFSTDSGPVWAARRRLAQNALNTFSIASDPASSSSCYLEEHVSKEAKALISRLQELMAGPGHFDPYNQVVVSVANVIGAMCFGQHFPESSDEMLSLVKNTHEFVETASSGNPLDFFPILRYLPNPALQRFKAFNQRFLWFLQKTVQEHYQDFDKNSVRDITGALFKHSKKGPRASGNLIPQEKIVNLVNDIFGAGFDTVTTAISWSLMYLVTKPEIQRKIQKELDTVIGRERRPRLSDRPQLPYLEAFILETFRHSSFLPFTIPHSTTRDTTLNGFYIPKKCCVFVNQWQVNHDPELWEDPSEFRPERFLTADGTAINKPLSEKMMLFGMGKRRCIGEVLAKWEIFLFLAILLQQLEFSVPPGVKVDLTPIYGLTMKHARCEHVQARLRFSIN
Summary of the method: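 Inhibition of CYP1A2, 2D6, 2C9 and 3A4 reported as IC50, or as percent inhibition at 3 µM.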

[5] = tested on: Rattus norvegicus; assay: Toxicity in Crl:CD(SD) rat assessed as decrease in proliferating erythroid cells at 50 mg/kg/day, po daily via gavage for 14 days measured on day 15 post last dose relative to control; format: organism-based; parameters: scale not given: the % may be the effect or the level left; details: in vivo, 336 h

O=C(c1ccc(-n2nnc3cccnc32)cc1)N(c1ncccc1Cl)[C@@H]1CCCNC1
Activity [1]: 63% | Activity [2]: 54% | Activity [3]: Toxic | pIC50 [4]: < 4.52 | Activity [5]: 32.9%
